In brackets after ≈: the same amount, converted by molar mass. Several values for one entry are separate records, joined by “and”; a condition that tells them apart may be missing. Equal entries are not always repeated. Bounds are passed on as bounds.

The target in one data set is T1, Epidermal growth factor receptor (Homo sapiens, UniProt P00533). Kind of data set: Inhibition of epidermal growth factor receptor (EGFR) from human A431 carcinoma cells.
T1 sequence (P00533 whole entry): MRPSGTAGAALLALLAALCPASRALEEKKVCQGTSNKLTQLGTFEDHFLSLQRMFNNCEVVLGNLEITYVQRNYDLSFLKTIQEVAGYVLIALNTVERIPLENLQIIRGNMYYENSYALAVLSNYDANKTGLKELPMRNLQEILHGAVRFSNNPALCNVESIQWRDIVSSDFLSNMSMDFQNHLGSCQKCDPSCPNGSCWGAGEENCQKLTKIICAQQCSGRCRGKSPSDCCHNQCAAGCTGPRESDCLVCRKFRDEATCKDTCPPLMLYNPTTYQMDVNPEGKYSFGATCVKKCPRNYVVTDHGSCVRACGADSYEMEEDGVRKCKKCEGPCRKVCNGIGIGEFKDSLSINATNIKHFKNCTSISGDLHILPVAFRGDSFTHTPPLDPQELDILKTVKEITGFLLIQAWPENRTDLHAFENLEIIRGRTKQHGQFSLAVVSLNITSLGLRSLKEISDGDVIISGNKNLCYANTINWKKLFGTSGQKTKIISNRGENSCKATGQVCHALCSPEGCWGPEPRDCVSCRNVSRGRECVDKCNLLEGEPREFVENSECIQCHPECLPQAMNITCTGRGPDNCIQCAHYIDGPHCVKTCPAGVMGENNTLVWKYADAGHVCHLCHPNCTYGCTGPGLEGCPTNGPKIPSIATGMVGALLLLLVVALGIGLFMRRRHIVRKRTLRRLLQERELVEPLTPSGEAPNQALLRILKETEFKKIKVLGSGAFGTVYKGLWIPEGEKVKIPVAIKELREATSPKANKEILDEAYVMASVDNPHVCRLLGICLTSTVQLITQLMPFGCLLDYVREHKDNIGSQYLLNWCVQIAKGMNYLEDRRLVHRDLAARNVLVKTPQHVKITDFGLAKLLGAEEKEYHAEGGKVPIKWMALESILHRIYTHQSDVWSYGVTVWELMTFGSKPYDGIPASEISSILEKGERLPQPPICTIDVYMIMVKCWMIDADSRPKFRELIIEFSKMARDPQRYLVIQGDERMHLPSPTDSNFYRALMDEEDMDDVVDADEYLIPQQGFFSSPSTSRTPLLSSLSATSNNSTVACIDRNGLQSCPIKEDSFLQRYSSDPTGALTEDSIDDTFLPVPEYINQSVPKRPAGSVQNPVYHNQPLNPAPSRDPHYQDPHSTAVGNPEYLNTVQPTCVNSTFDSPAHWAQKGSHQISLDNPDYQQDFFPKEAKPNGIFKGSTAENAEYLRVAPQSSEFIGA
Take `Brc1cccc(Nc2ncnc3cc(NCCCn4ccnc4)ncc23)c1`: 0.51 nM corresponded to half-maximal inhibition (IC50).

For `Brc1cccc(Nc2ncnc3cc(NCCc4c[nH]cn4)ncc23)c1`, the half-maximal inhibitory concentration (IC50) is 0.91 nM.

With `Cc1cccc(Nc2ncnc3cc(NCCc4c[nH]cn4)ncc23)c1`, half-maximal inhibition (IC50) was put at 7.2 nM.

On to `Cc1cccc(Nc2ncnc3cc(NCCCn4ccnc4)ncc23)c1`, for which half-maximal inhibition (IC50) required 3.5 nM.

A further data set addresses T1, Epidermal growth factor receptor. As to the kind of experiment: Inhibition of epidermal growth factor receptor (EGFR) autophosphorylation in A431 cells.
In the case of `OCC(O)CNc1cc2ncnc(Nc3cccc(Br)c3)c2cn1` (stereo unspecified), the IC50 amounted to 227 nM.

As for `Brc1cccc(Nc2ncnc3cc(NCCCN4CCOCC4)ncc23)c1`, the half-maximal inhibitory concentration (IC50) was found to be 8.1 nM.

`O=C(O)CCNc1cc2ncnc(Nc3cccc(Br)c3)c2cn1` came in with an IC50 of 11400 nM.

`O=S(=O)(O)CCNc1cc2ncnc(Nc3cccc(Br)c3)c2cn1`: the IC50 was > 1000 nM.

`Brc1cccc(Nc2ncnc3cc(NCCN4CCOCC4)ncc23)c1`: the midpoint of inhibition, the IC50, lay at 36 nM.

With `[O-][N+]1(CCCNc2cc3ncnc(Nc4cccc(Br)c4)c3cn2)CCOCC1`, the 50% inhibitory concentration (IC50) was > 1000 nM.

The species named for the next data set is Mus musculus. As to the kind of experiment: Ratio of median treated tumor mass on the last day of therapy divided by the median control tumor mass x 100%. Type of data set: functional. In a few lines: (§1)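 Mice 18-22 g, randomized, implanted sc with A431 epidermoid or EGFR-transfected NIH 3T3 tumor fragments in right axilla on day 0; tumors maintained by serial passage in NCr nu/nu nude mice. Isethionate salts given ip in water, b.i.d. on indicated schedules (days 7-21, 3-17 or 1-15), dosed by average cage weight; solutions prepared 5 days at a time. Maximum treatment-related body weight loss recorded.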
As for `Brc1cccc(Nc2ncnc3cc(NCCCN4CCOCC4)ncc23)c1`, the T/C was determined as 34%.

Tested on in a further data set: not listed separately
Kind of data set: Solubility in water was determined. Type of data set: physicochemical. In a few lines: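 Drug weighed to give approximately 50 mM, sonicated 30 min in 0.05 M sodium lactate buffer (neutral compounds, amine hydrochlorides) or water (sodium salts of acids), left 30 min, centrifuged 13 000 rpm 3 min; supernatant concentration measured by HPLC against calibration from MeOH or DMSO stocks, assuming linear response; 20 °C.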
`Brc1cccc(Nc2ncnc3cc(NCCCn4ccnc4)ncc23)c1`: the solubility is > 40 mM.

With `Brc1cccc(Nc2ncnc3cc(NCCc4c[nH]cn4)ncc23)c1`, the solubility was found to be 35 mM (≈ 14.4 mg/mL).

`Cc1cccc(Nc2ncnc3cc(NCCc4c[nH]cn4)ncc23)c1`: the solubility was > 39 mM.

Take `Cc1cccc(Nc2ncnc3cc(NCCCn4ccnc4)ncc23)c1`: the solubility was > 34 mM.

The species entered for another data set is Mus musculus. Kind of data set: Treatment-related weight loss in mice. Type of data set: functional. In a few lines: as §1
For `Brc1cccc(Nc2ncnc3cc(NCCCN4CCOCC4)ncc23)c1`, the Weight loss is 1.7 g and 0.9 g.

With `CN(C)CCCCNc1cc2ncnc(Nc3cccc(Br)c3)c2cn1`, the Weight loss turned out to be 1 g.

In a further data set the target is T1, Epidermal growth factor receptor. Kind of data set: Inhibition of phosphorylation of polyglutamic acid/tyrosine random copolymer by epidermal growth factor receptor.
Compound `OCC(CO)Nc1cc2ncnc(Nc3cccc(Br)c3)c2cn1` gave an IC50 of 14 nM.

As for `CN(C)CCN(C)c1cc2ncnc(Nc3cccc(Br)c3)c2cn1`, the IC50 was determined as 40 nM. This IC50 lies about 2.9-fold higher than the previous one.

`OCC(O)CNc1cc2ncnc(Nc3cccc(Br)c3)c2cn1` (stereo unspecified) displayed a half-inhibitory concentration (IC50) of 0.92 nM.

For `Brc1cccc(Nc2ncnc3cc(NCCCCN4CCOCC4)ncc23)c1`, the IC50 was 5.4 nM.

Regarding `Brc1cccc(Nc2ncnc3cc(NCCCN4CCOCC4)ncc23)c1`, half-maximal inhibition (IC50) was put at 1.9 nM.

Consider `CN(C)CCCNc1cc2ncnc(Nc3cccc(Br)c3)c2cn1`, for which 8.8 nM corresponded to half-maximal inhibition (IC50).

`CN(CC(=O)O)c1cc2ncnc(Nc3cccc(Br)c3)c2cn1` came in with an IC50 of 16 nM.

Consider `OCCNc1cc2ncnc(Nc3cccc(Br)c3)c2cn1`, for which the midpoint of inhibition, the IC50, lay at 0.24 nM.

`OCCN(CCO)CCCNc1cc2ncnc(Nc3cccc(Br)c3)c2cn1`: the half-maximal inhibitory concentration (IC50) was 1.2 nM.

Compound `CNc1cc2ncnc(Nc3cccc(C)c3)c2cn1` gave an IC50 of 1.4 nM.

For the compound `O=C(O)CCNc1cc2ncnc(Nc3cccc(Br)c3)c2cn1`, the concentration for half-maximal inhibition (IC50) worked out at 0.61 nM.

For `CN(CC(O)C(O)C(O)C(O)CO)c1cc2ncnc(Nc3cccc(Br)c3)c2cn1` (stereo unspecified), the IC50 worked out at 3.2 nM.

Turning to `CN(C)CCNc1cc2ncnc(Nc3cccc(Br)c3)c2cn1`, half-maximal inhibition (IC50) was put at 45 nM.

Turning to `O=S(=O)(O)CCNc1cc2ncnc(Nc3cccc(Br)c3)c2cn1`, the concentration for half-maximal inhibition (IC50) was found to be 1.4 nM.

The compound `O=C(O)CCCNc1cc2ncnc(Nc3cccc(Br)c3)c2cn1` showed an IC50 of 0.28 nM.

The compound `OCCN(CCO)c1cc2ncnc(Nc3cccc(Br)c3)c2cn1` came in with a half-inhibitory concentration (IC50) of 12 nM. Compared with the last compound, the IC50 is about 43-fold higher.

`Brc1cccc(Nc2ncnc3cc(NCCN4CCOCC4)ncc23)c1` had an IC50 of 3.2 nM.

The compound `OCC(O)C(O)C(O)C(O)CNc1cc2ncnc(Nc3cccc(Br)c3)c2cn1` (stereo unspecified) returned an IC50 of 4.8 nM.

Compound `CN(C)CCCCCNc1cc2ncnc(Nc3cccc(Br)c3)c2cn1` registered an IC50 of 8.4 nM.

Consider `CN(C)CCCCNc1cc2ncnc(Nc3cccc(Br)c3)c2cn1`, for which the IC50 is 7.4 nM.

The compound `O=C(O)CNc1cc2ncnc(Nc3cccc(Br)c3)c2cn1` had an IC50 of 1.5 nM.

For the compound `Cc1cccc(Nc2ncnc3cc(NCCCCN(C)C)ncc23)c1`, the 50% inhibitory concentration (IC50) stood at 5.4 nM.

Compound `[O-][N+]1(CCCNc2cc3ncnc(Nc4cccc(Br)c4)c3cn2)CCOCC1` returned a concentration for half-maximal inhibition (IC50) of 0.74 nM.

Take `CN1CCN(CCCNc2cc3ncnc(Nc4cccc(Br)c4)c3cn2)CC1`: the IC50 came to 4.9 nM.

The compound `NNc1cc2ncnc(Nc3cccc(Br)c3)c2cn1` came in with a 50% inhibitory concentration (IC50) of 7.1 nM. The IC50 values of the last two compounds are within 1.5-fold of each other.

As for `CN(CC(O)CO)c1cc2ncnc(Nc3cccc(Br)c3)c2cn1` (stereo unspecified), inhibition was half-maximal at 3.2 nM (IC50).

`CN(CCO)c1cc2ncnc(Nc3cccc(Br)c3)c2cn1` came in with a half-maximal inhibitory concentration (IC50) of 2.6 nM.

`Cc1cccc(Nc2ncnc3cc(NCCCN4CCN(C)CC4)ncc23)c1` yielded an IC50 of 5.6 nM.

Regarding `OCCN(CCO)CCNc1cc2ncnc(Nc3cccc(Br)c3)c2cn1`, the half-maximal inhibitory concentration (IC50) is 9.2 nM.

(Values after ChEMBL document CHEMBL1130246, “Tyrosine kinase inhibitors. 13. Structure-activity relationships for soluble 7-substituted 4-[(3-bromophenyl)amino]pyrido[4,3-d]pyrimidines designed as inhibitors of the tyrosine kinase activity of the epidermal growth factor receptor” (J Med Chem, 1997).)
